From PMC3483416 (Archives of biochemistry and biophysics, 2012)
Read-outs that look alike come from different tables or passages of the source. One block for each molecule: values may come before it. No end group written: not given here.

Legend:
full-length human BclXL = full-length human BclXL (Homo sapiens, UniProt Q07817); experiment: ITC: binding of Bid_BH3 peptide to full-length BclXL at varying pH; details: for TΔS / ΔH / ΔG: 25 °C, ± SD, n at least 3; for TΔS: TΔS=ΔH-ΔG; for ΔG: ΔG=RTlnKd
How it was run: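 20-mer BH3 peptide (human Bid residues 81–100, gravimetric concentration) at 0.5–1 mM, titrated in 25 × 10 μl injections into 50 μM full-length human BclXL at 25 °C. Buffers 50 mM acetate pH 4, phosphate pH 6, Tris pH 8 or CAPS pH 10, each with 100 mM NaCl, 1 mM EDTA and 5 mM β-mercaptoethanol. Dilution heats subtracted. Kd and ΔH from a one-site fit; TΔS = ΔH − ΔG. Proton coupling assessed from buffer ionization-enthalpy dependence. ≥3 repeats.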

[1] = target: T1, Full-length human BclXL (residues 1-233) (human, UniProt Q07817-1 1-233); experiment: ITC
[2] = target: T1, Full-length human BclXL (residues 1-233); experiment: ITC; remark: listed apart in the source
[3] = target: T1, Full-length human BclXL (residues 1-233); experiment: ITC; remark: listed apart in the source
[4] = target: T1, Full-length human BclXL (residues 1-233); experiment: ITC; remark: listed apart in the source

Chain of full-length human BclXL (Q07817 whole entry, the tested form may be a part): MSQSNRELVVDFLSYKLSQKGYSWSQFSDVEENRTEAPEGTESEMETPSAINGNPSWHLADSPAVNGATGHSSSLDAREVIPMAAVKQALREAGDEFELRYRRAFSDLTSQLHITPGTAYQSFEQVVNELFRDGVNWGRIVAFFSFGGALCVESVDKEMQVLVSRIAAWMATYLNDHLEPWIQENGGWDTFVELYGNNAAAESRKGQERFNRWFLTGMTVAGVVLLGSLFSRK
T1 sequence (Q07817 whole entry, the tested form may be a part): as above

TΔS (full-length human BclXL; pH 4, acetate): -2.15 ± 0.03 kcal/mol | ΔH (full-length human BclXL; pH 4, acetate): -9.09 ± 0.20 kcal/mol | ΔG (full-length human BclXL; pH 4, acetate): -6.94 ± 0.08 kcal/mol | optimum pH of ligand binding (full-length human BclXL; pH 4-10): optimally occurs at pH 6 | TΔS (full-length human BclXL; pH 6, phosphate): -5.48 ± 0.15 kcal/mol | ΔH (full-length human BclXL; pH 6, phosphate): -13.66 ± 0.32 kcal/mol | ΔG (full-length human BclXL; pH 6, phosphate): -8.17 ± 0.09 kcal/mol | TΔS (full-length human BclXL; pH 8, Tris): -11.58 ± 0.29 kcal/mol | ΔH (full-length human BclXL; pH 8, Tris): -18.39 ± 0.53 kcal/mol | ΔG (full-length human BclXL; pH 8, Tris): -6.80 ± 0.04 kcal/mol | TΔS (full-length human BclXL; pH 10, CAPS): -10.13 ± 0.31 kcal/mol | ΔH (full-length human BclXL; pH 10, CAPS): -16.54 ± 0.47 kcal/mol | ΔG (full-length human BclXL; pH 10, CAPS): -6.40 ± 0.02 kcal/mol
Molecule: DIIRNIARHLAQVGDSMDRS [Bid_BH3 peptide]

Kd [1]: 10.4 µM | dH [1]: -18.4 kcal/mol | Kd [2]: 20.5 µM | dH [2]: -16.5 kcal/mol | Kd [3]: 8.3 µM | dH [3]: -9.09 kcal/mol | Kd [4]: 1030 nM | dH [4]: -13.7 kcal/mol
Molecule: DIIRNIARHLAQVGDSMDRS [Bid_BH3 peptide (20-mer spanning residues 81-100, the BH3 domain within human Bid)]
